Assay results from ChEMBL document CHEMBL4393740, “Preparation and biological evaluation of soluble tetrapeptide epoxyketone proteasome inhibitors” (Bioorg Med Chem, 2019).
pIC50: −log10 of the molar value. Values belong to the molecule of their own block, whether it stands above or below them.

Legend:
[1] = target: T1, Proteasome Macropain subunit MB1 (Homo sapiens, UniProt P28074); assay: Inhibition of human chymotrypsin-like activity of 20S proteasome using Suc-LLVY-AMC as substrate pre-incubated for 10 mins followed by substrate addition and measured after 1 hr by spectrofluorimetry; conditions: for pIC50: read-out: IC50
T1 sequence (P28074 whole entry): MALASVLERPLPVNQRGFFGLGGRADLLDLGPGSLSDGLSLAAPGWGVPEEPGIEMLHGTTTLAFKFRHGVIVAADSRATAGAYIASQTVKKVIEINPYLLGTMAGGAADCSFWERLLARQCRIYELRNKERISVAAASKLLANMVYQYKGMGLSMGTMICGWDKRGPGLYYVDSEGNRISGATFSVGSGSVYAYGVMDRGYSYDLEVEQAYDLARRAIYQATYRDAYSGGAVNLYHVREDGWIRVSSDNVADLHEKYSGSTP

[2] = test system: RPMI-8226; assay: Cytotoxicity against human RPMI8226 cells assessed as cell viability measured after 72 hrs by celltiter96 aqueous cell proliferation assay; type: functional, cell-based; conditions: RPMI-8226, 72 h
Outline: (§1)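 Suspension cells in log phase plated at 5000 (RPMI8226) or 10000 (U266B1) cells per well. Viability read after 72 h by MTS-type CellTiter 96 AQueous One assay on a plate reader. IC50 reported, three repeats.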

[3] = test system: U-266; assay: Cytotoxicity against human U266B1 cells assessed as cell viability measured after 72 hrs by celltiter96 aqueous cell proliferation assay; type: functional, cell-based; conditions: U-266, 72 h; outline: as §1
[4] = Half life in rat liver microsomes at 1 uM pre-incubated for 5 mins followed by NADP+ addition and measured up to 20 mins by LC-MS analysis; type: ADME, Microsome
[5] = Half life in monkey liver microsomes at 1 uM pre-incubated for 5 mins followed by NADP+ addition and measured up to 20 mins by LC-MS analysis; type: ADME, Macaca mulatta, Microsome; conditions: rhesus monkey
[6] = Half life in BALB/c mouse liver microsomes at 1 uM pre-incubated for 5 mins followed by NADP+ addition and measured up to 20 mins by LC-MS analysis; type: ADME, Microsome
Outline: (§2)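 Mixture held 1 µM compound, 0.5 mg/mL microsomal protein (in-house pooled Balb/c mouse or pooled human), 100 mM Tris-HCl pH 7.4, and an NADPH-generating system (5 mM isocitric acid, 0.2 U/mL isocitric dehydrogenase, 5 mM MgCl2, 1 mM NADP+). Preincubated 5 min at 37 °C, started with NADP+, sampled at 0, 5, 10, 20 min. Quenched with cold acetonitrile containing 1 µM phenytoin internal standard. Compound loss measured by LC-MS/MS. Controls omitted NADPH and/or microsomes.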

[7] = Half life in dog liver microsomes at 1 uM pre-incubated for 5 mins followed by NADP+ addition and measured up to 20 mins by LC-MS analysis; type: ADME, Canis lupus familiaris, Microsome
[8] = Half life in human liver microsomes at 1 uM pre-incubated for 5 mins followed by NADP+ addition and measured up to 20 mins by LC-MS analysis; type: ADME, Microsome; outline: as §2
[9] = Intrinsic clearance in rat liver microsomes at 1 uM pre-incubated for 5 mins followed by NADP+ addition and measured up to 20 mins by LC-MS analysis; type: ADME, Microsome; conditions: read-out: CLH
[10] = Intrinsic clearance in BALB/c mouse liver microsomes at 1 uM pre-incubated for 5 mins followed by NADP+ addition and measured up to 20 mins by LC-MS analysis; type: ADME, Microsome; conditions: read-out: CLH; outline: as §2
[11] = Intrinsic clearance in dog liver microsomes at 1 uM pre-incubated for 5 mins followed by NADP+ addition and measured up to 20 mins by LC-MS analysis; type: ADME, Canis lupus familiaris, Microsome; conditions: read-out: CLH
[12] = Intrinsic clearance in monkey liver microsomes at 1 uM pre-incubated for 5 min followed by NADP+ addition and measured up to 20 mins by LC-MS analysis; type: ADME, Macaca mulatta, Microsome; conditions: rhesus monkey, read-out: CLH
[13] = Intrinsic clearance in human liver microsomes at 1 uM pre-incubated for 5 min followed by NADP+ addition and measured up to 20 mins by LC-MS analysis; type: ADME, Microsome; conditions: read-out: CLH; outline: as §2
[14] = test system: ARH-77; assay: Antitumour activity against human ARH77 cells xenografted in nude mouse assessed as tumor growth at 5mg/kg, iv dosed at day 1 ,4, 8 ,11, 15 and 18 for 3 weeks and measured every 2 days by caliper method relative to control; type: functional
Outline: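 Nude mice given subcutaneous 1 × 10^7 ARH77 cells. Randomized at mean tumour 100-150 mm3 into treatment and control groups, n = 5. Dosed i.v. 5 mg/kg on days 1, 4, 8, 11, 15 and 18 for 3 weeks. Tumours sized by caliper, V = length×width²/2, RTV = Vt/V0. T/C% = mean RTV treated / mean RTV control × 100.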

[15] = target: Voltage-gated inwardly rectifying potassium channel KCNH2 (Homo sapiens, UniProt Q12809); assay: Inhibition of human ERG in HEK293 cells assessed as effect on QT interval; type: cell-based
Voltage-gated inwardly rectifying potassium channel KCNH2, sequence (Q12809 whole entry): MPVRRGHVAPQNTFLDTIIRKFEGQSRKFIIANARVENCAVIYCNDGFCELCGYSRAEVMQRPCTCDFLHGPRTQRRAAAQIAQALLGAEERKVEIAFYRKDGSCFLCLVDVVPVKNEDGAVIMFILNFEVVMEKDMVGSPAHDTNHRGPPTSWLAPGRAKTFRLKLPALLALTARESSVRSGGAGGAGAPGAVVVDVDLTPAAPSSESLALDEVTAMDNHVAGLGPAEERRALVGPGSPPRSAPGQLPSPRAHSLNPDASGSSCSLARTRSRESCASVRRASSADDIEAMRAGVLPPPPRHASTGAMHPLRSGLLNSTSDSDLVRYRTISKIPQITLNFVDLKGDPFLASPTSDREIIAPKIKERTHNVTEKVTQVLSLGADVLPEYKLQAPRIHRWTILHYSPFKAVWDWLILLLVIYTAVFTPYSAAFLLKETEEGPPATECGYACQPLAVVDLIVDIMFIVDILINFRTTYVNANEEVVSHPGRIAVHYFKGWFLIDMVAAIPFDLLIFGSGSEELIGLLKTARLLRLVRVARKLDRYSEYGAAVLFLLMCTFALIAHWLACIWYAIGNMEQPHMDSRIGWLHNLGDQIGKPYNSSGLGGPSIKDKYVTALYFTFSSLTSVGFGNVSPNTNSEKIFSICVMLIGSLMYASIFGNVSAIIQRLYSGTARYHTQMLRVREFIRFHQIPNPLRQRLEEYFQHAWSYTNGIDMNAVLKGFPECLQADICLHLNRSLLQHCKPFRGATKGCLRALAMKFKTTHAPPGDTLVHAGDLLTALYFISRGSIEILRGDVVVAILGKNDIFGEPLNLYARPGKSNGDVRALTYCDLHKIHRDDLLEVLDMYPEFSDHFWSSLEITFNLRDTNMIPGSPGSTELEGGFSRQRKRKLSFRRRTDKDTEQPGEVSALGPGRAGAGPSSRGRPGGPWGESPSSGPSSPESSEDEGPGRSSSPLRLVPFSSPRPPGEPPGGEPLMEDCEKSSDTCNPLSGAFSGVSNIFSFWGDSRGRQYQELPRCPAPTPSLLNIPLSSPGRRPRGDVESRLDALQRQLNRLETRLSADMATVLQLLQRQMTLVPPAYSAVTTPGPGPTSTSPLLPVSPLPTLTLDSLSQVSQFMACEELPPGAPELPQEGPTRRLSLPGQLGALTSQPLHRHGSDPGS

pIC50 [1]: 7.32
Structure (SMILES): Cc1cc(C(=O)N[C@@H](CCc2ccccc2)C(=O)N[C@H](C(=O)N[C@@H](Cc2ccccc2)C(=O)N[C@@H](CC(C)C)C(=O)[C@@]2(C)CO2)[C@@H](C)O)no1

pIC50 [1]: 7.38
Structure (SMILES): Cc1cc(C(=O)N[C@@H](CC(C)C)C(=O)N[C@@H](CC(C)C)C(=O)N[C@@H](Cc2ccccc2)C(=O)N[C@@H](CC(C)C)C(=O)[C@@]2(C)CO2)no1

pIC50 [1]: 7.49
Structure (SMILES): Cc1cc(C(=O)N[C@@H](CCc2ccccc2)C(=O)N[C@H](C(=O)N[C@@H](Cc2ccccc2)C(=O)N[C@@H](CC(C)C)C(=O)[C@@]2(C)CO2)C2CC2)no1

pIC50 [1]: 7.51
Structure (SMILES): Cc1cc(C(=O)N[C@@H](CCc2ccccc2)C(=O)N[C@H](C(=O)N[C@@H](Cc2ccccc2)C(=O)N[C@@H](CC(C)C)C(=O)[C@@]2(C)CO2)C2CCCCC2)no1
pIC50 [2]: 7.83 | pIC50 [3]: 7.63

pIC50 [1]: 7.51
Structure (SMILES): COC[C@H](NC(=O)c1cc(C)on1)C(=O)N[C@@H](CC(C)C)C(=O)N[C@@H](Cc1ccccc1)C(=O)N[C@@H](CC(C)C)C(=O)[C@@]1(C)CO1

pIC50 [1]: 7.59
Structure (SMILES): Cc1cc(C(=O)N[C@@H](Cc2cc3ccccc3[nH]2)C(=O)N[C@@H](CC(C)C)C(=O)N[C@@H](Cc2ccccc2)C(=O)N[C@@H](CC(C)C)C(=O)[C@@]2(C)CO2)no1

pIC50 [1]: 6.14
Structure (SMILES): CC(C)C[C@H](NC(=O)[C@H](CCc1ccccc1)NC(=O)CN1CCOCC1)C(=O)N[C@@H](Cc1ccccc1)C(=O)N[C@@H](CCc1ccccc1)C(=O)[C@@]1(C)CO1

pIC50 [1]: 7.69
Structure (SMILES): Cc1cc(C(=O)N[C@@H](Cc2cscn2)C(=O)N[C@@H](CC(C)C)C(=O)N[C@@H](Cc2ccccc2)C(=O)N[C@@H](CC(C)C)C(=O)[C@@]2(C)CO2)no1

pIC50 [1]: 7.11
Structure (SMILES): CC[C@H](NC(=O)[C@H](Cc1ccccc1)NC(=O)[C@H](CC(C)C)NC(=O)[C@H](CCc1ccccc1)NC(=O)CN1CCOCC1)C(=O)[C@@]1(C)CO1

pIC50 [1]: 7.25
Structure (SMILES): Cc1cc(C(=O)NCC(=O)N[C@@H](CC(C)C)C(=O)N[C@@H](Cc2ccccc2)C(=O)N[C@@H](CC(C)C)C(=O)[C@@]2(C)CO2)no1

pIC50 [1]: 7.41
Structure (SMILES): CC(C)C[C@H](NC(=O)[C@H](Cc1cscn1)NC(=O)c1cnccn1)C(=O)N[C@@H](Cc1ccccc1)C(=O)N[C@@H](CC(C)C)C(=O)[C@@]1(C)CO1

pIC50 [1]: 7.57
Structure (SMILES): CC(C)C[C@H](NC(=O)[C@H](CCc1ccccc1)NC(=O)CN1CCOCC1)C(=O)N[C@@H](Cc1cscn1)C(=O)N[C@@H](CC(C)C)C(=O)[C@@]1(C)CO1
pIC50 [2]: 7.11 | pIC50 [3]: 7.25

pIC50 [1]: 7.28
Structure (SMILES): CC(C)C[C@H](NC(=O)[C@H](Cc1cscn1)NC(=O)CO)C(=O)N[C@@H](Cc1ccccc1)C(=O)N[C@@H](CC(C)C)C(=O)[C@@]1(C)CO1

pIC50 [1]: 7.19
Structure (SMILES): CC(C)C[C@H](NC(=O)[C@H](Cc1cscn1)NC(=O)c1cc(Cl)ccc1Cl)C(=O)N[C@@H](Cc1ccccc1)C(=O)N[C@@H](CC(C)C)C(=O)[C@@]1(C)CO1

pIC50 [1]: 7.44
Structure (SMILES): Cc1cc(C(=O)N[C@@H](CCc2ccccc2)C(=O)N[C@@H](CC2CCCC2)C(=O)N[C@@H](Cc2ccccc2)C(=O)N[C@@H](CC(C)C)C(=O)[C@@]2(C)CO2)no1

pIC50 [1]: 6.86
Structure (SMILES): CC(C)C[C@H](NC(=O)[C@H](CCc1ccccc1)NC(=O)CN1CCOCC1)C(=O)N[C@@H](Cc1ccccc1)C(=O)N[C@@H](Cc1ccccc1)C(=O)[C@@]1(C)CO1

IC50 [1]: Not Active
Structure (SMILES): Cc1cc(C(=O)N[C@@H](CCc2ccccc2)C(=O)N[C@@H](Cc2cscn2)C(=O)N[C@@H](Cc2ccccc2)C(=O)N[C@@H](CC(C)C)C(=O)[C@@]2(C)CO2)no1

IC50 [1]: Not Active
Structure (SMILES): COC[C@H](NC(=O)c1cc(C)on1)C(=O)NCC(=O)N[C@@H](Cc1ccccc1)C(=O)N[C@@H](CC(C)C)C(=O)[C@@]1(C)CO1

IC50 [1]: Not Active
Structure (SMILES): Cc1cc(C(=O)N[C@@H](CCc2ccccc2)C(=O)N[C@@H](Cc2ccccn2)C(=O)N[C@@H](Cc2ccccc2)C(=O)N[C@@H](CC(C)C)C(=O)[C@@]2(C)CO2)no1

pIC50 [1]: 6.79
Structure (SMILES): CCCC[C@H](NC(=O)[C@H](CC(C)C)NC(=O)[C@H](CCc1ccccc1)NC(=O)CN1CCOCC1)C(=O)N[C@@H](CC(C)C)C(=O)[C@@]1(C)CO1

pIC50 [1]: 7.01
Structure (SMILES): CC[C@H](NC(=O)[C@H](CC(C)C)NC(=O)[C@H](CCc1ccccc1)NC(=O)CN1CCOCC1)C(=O)N[C@@H](CC(C)C)C(=O)[C@@]1(C)CO1

pIC50 [1]: 7.37
Structure (SMILES): Cc1cc(C(=O)N[C@H](C(=O)N[C@@H](CC(C)C)C(=O)N[C@@H](Cc2ccccc2)C(=O)N[C@@H](CC(C)C)C(=O)[C@@]2(C)CO2)C2CC2)no1

pIC50 [1]: 7.22
Structure (SMILES): Cc1cc(C(=O)N[C@@H](Cc2ccccn2)C(=O)N[C@@H](CC(C)C)C(=O)N[C@@H](Cc2ccccc2)C(=O)N[C@@H](CC(C)C)C(=O)[C@@]2(C)CO2)no1

IC50 [1]: Not Active
Structure (SMILES): CC(C)C[C@H](NC(=O)[C@H](CCc1ccccc1)NC(=O)CN1CCOCC1)C(=O)NCC(=O)N[C@@H](CC(C)C)C(=O)[C@@]1(C)CO1

pIC50 [1]: 7.28
Structure (SMILES): CCCC[C@H](NC(=O)[C@H](Cc1ccccc1)NC(=O)[C@H](CC(C)C)NC(=O)[C@H](CCc1ccccc1)NC(=O)CN1CCOCC1)C(=O)[C@@]1(C)CO1

pIC50 [1]: 7.47
Structure (SMILES): CC(C)C[C@H](NC(=O)[C@H](Cc1cc2ccccc2s1)NC(=O)CN1CCOCC1)C(=O)N[C@@H](Cc1ccccc1)C(=O)N[C@@H](CC(C)C)C(=O)[C@@]1(C)CO1
pIC50 [2]: 7.27 | pIC50 [3]: 7.48

pIC50 [1]: 7.35
Structure (SMILES): CC(C)C[C@H](NC(=O)[C@H](Cc1ccsc1)NC(=O)CN1CCOCC1)C(=O)N[C@@H](Cc1ccccc1)C(=O)N[C@@H](CC(C)C)C(=O)[C@@]1(C)CO1
pIC50 [2]: 7.46 | pIC50 [3]: 7.62

pIC50 [1]: 7.43
Structure (SMILES): CC(C)C[C@H](NC(=O)[C@H](CCc1ccccc1)NC(=O)CN1CCOCC1)C(=O)N[C@@H](Cc1cc2ccccc2s1)C(=O)N[C@@H](CC(C)C)C(=O)[C@@]1(C)CO1
pIC50 [2]: 7.06 | pIC50 [3]: 7.09

pIC50 [1]: 7.43
Structure (SMILES): CC[C@H](NC(=O)[C@H](CCc1ccccc1)NC(=O)c1cc(C)on1)C(=O)N[C@@H](Cc1ccccc1)C(=O)N[C@@H](CC(C)C)C(=O)[C@@]1(C)CO1
pIC50 [2]: 7.33 | pIC50 [3]: 7.34

pIC50 [1]: 7.29
Structure (SMILES): COC[C@H](NC(=O)[C@H](CCc1ccccc1)NC(=O)c1cc(C)on1)C(=O)N[C@@H](Cc1ccccc1)C(=O)N[C@@H](CC(C)C)C(=O)[C@@]1(C)CO1

half-life at 1 µM [4]: 37.2 s | half-life at 1 µM [5]: < 60 s | half-life at 1 µM [6]: 20.4 s | half-life at 1 µM [7]: 14.6 s | half-life at 1 µM [8]: 17.2 s | microsomal CLint at 1 µM [9]: 2230 µL/min/mg | microsomal CLint at 1 µM [10]: 4100 µL/min/mg | microsomal CLint at 1 µM [11]: 5670 µL/min/mg | microsomal CLint at 1 µM [12]: > 1390 µL/min/mg | microsomal CLint at 1 µM [13]: 4850 µL/min/mg
Structure (SMILES): CC(C)C[C@H](NC(=O)[C@H](CCc1ccccc1)NC(=O)CN1CCOCC1)C(=O)N[C@@H](Cc1ccccc1)C(=O)N[C@@H](CC(C)C)C(=O)[C@@]1(C)CO1 [CARFILZOMIB]
T/C [14]: 34.6% | pIC50 [2]: 7.41 | pIC50 [3]: 7.45 | pIC50 [15]: 4.04
